Measurements as given in ChEMBL document CHEMBL1122341, “Prostaglandin isosteres. 2. Chain-modified thiazolidinone prostaglandin analogues as renal vasodilators” (1983).

Columns and labels:
Canis familiaris [1] = assay: Percent change in renal resistance in anesthetized dogs after infusion of compound at 50 nM/kg/min; format: functional, Canis lupus familiaris
Canis familiaris [2] = assay: Effect on lower arterial blood pressure in conscious dogs dosed at 5 mg/kg, observed at 1-2 h; format: functional, Canis lupus familiaris
Procedure, shortened: (§1)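 Conscious dogs; aortic catheter for blood pressure and heart rate, with renal and lower aortic blood flow monitored. After a 30-min control period the compound was given orally and the variables were followed for a further 5 h, recorded every 2 min. Readings were averaged over the control period and each hourly postdose period; means ± SE.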

Canis familiaris [3] = assay: Effect on lower aortic blood flow in conscious dogs dosed at 5 mg/kg, observed at 2-3 h; format: functional, Canis lupus familiaris, Aorta; procedure, shortened: as §1
Canis familiaris [4] = assay: Effect on renal plasma flow in conscious dogs dosed at 0.05 mg/kg (pretreatment); format: functional, Canis lupus familiaris
Procedure, shortened: (§2)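 Trained conscious female mongrel dogs, postabsorptive, given 500 mL tap water orally 1-1.5 h beforehand. Effective renal plasma flow was taken as renal p-aminohippurate clearance: priming 8 mg/kg iv, then 0.3 (mg/kg)/min in isotonic NaCl. Two 30-min control clearance periods, a single iv dose (Na salt, aqueous), then four 30-min periods. Plasma sampled at midpoints; means ± SEM.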

Canis familiaris [5] = assay: Effect on lower aortic blood flow in conscious dogs dosed at 5 mg/kg, observed at 1-2 h; format: functional, Canis lupus familiaris, Aorta; procedure, shortened: as §1
Canis familiaris [6] = assay: Effect on lower aortic blood flow in conscious dogs dosed at 5 mg/kg, observed at 4-5 h; format: functional, Canis lupus familiaris, Aorta; procedure, shortened: as §1
Canis familiaris [7] = assay: Effect on lower aortic blood flow in conscious dogs dosed at 5 mg/kg, observed at 0-1 h; format: functional, Canis lupus familiaris, Aorta; procedure, shortened: as §1
Canis familiaris [8] = assay: Effect on lower arterial blood pressure in conscious dogs dosed at 5 mg/kg, observed at 4-5 h; format: functional, Canis lupus familiaris; procedure, shortened: as §1
Canis familiaris [9] = assay: Effect on lower arterial blood pressure in conscious dogs dosed at 5 mg/kg, observed at 2-3 h; format: functional, Canis lupus familiaris; procedure, shortened: as §1
Canis familiaris [10] = assay: Effect on renal plasma flow in conscious dogs dosed at 0.2 mg/kg (pretreatment); format: functional, Canis lupus familiaris; procedure, shortened: as §2
Canis familiaris [11] = assay: Percent change in renal plasma flow in conscious dogs dosed at 0.2 mg/kg; format: functional, Canis lupus familiaris; procedure, shortened: as §2
Canis familiaris [12] = assay: Effect on renal blood flow in conscious dogs dosed at 5 mg/kg, observed at 0-1 h; format: functional, Canis lupus familiaris; procedure, shortened: as §1
Canis familiaris [13] = assay: Percent change in renal resistance in anesthetized dogs after infusion of compound at 25 nM/kg/min; format: functional, Canis lupus familiaris
Canis familiaris [14] = assay: Effect on heart rate in conscious dogs dosed at 5 mg/kg, observed at 3-4 h; format: functional, Canis lupus familiaris; procedure, shortened: as §1
Canis familiaris [15] = assay: Effect on renal blood flow in conscious dogs dosed at 5 mg/kg, observed at 4-5 h; format: functional, Canis lupus familiaris; procedure, shortened: as §1
Canis familiaris [16] = assay: Effect on renal plasma flow in conscious dogs dosed at 0.05 mg/kg (post-treatment); format: functional, Canis lupus familiaris; procedure, shortened: as §2
Canis familiaris [17] = assay: Effect on heart rate in conscious dogs dosed at 5 mg/kg, observed at 1-2 h; format: functional, Canis lupus familiaris; procedure, shortened: as §1
Canis familiaris [18] = assay: Percent change in renal resistance in anesthetized dogs after infusion of compound at 10 nM/kg/min; format: functional, Canis lupus familiaris
Procedure, shortened: (§3)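 Vinbarbital-anesthetized dogs with an electromagnetic flow probe on the left renal artery and an aortic catheter for pressure. Saline was infused intrarenally for 30 min as pretreatment. Percent change was calculated from the maximum decrease in renal resistance versus pretreatment.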

Canis familiaris [19] = assay: Effect on heart rate in conscious dogs dosed at 5 mg/kg, observed at 2-3 h; format: functional, Canis lupus familiaris; procedure, shortened: as §1
Canis familiaris [20] = assay: Effect on heart rate in conscious dogs dosed at 5 mg/kg, observed at 4-5 h; format: functional, Canis lupus familiaris; procedure, shortened: as §1
Canis familiaris [21] = assay: Effect on lower aortic blood flow in conscious dogs dosed at 5 mg/kg, observed at 3-4 h; format: functional, Canis lupus familiaris, Aorta; procedure, shortened: as §1
Canis familiaris [22] = assay: Effect on lower arterial blood pressure in conscious dogs dosed at 5 mg/kg, observed at 3-4 h; format: functional, Canis lupus familiaris; procedure, shortened: as §1
Canis familiaris [23] = assay: Effect on renal blood flow in conscious dogs dosed at 5 mg/kg, observed at 1-2 h; format: functional, Canis lupus familiaris, Kidney; procedure, shortened: as §1
Canis familiaris [24] = assay: Percent change in renal plasma flow in conscious dogs dosed at 0.05 mg/kg; format: functional, Canis lupus familiaris; procedure, shortened: as §2
Canis familiaris [25] = assay: Effect on heart rate in conscious dogs dosed at 5 mg/kg, observed at 0-1 h; format: functional, Canis lupus familiaris; procedure, shortened: as §1
Canis familiaris [26] = assay: Effect on lower arterial blood pressure in conscious dogs dosed at 5 mg/kg, observed at 0-1 h; format: functional, Canis lupus familiaris; procedure, shortened: as §1
Canis familiaris [27] = assay: Effect on renal plasma flow in conscious dogs dosed at 0.2 mg/kg (post-treatment); format: functional, Canis lupus familiaris; procedure, shortened: as §2
Canis familiaris [28] = assay: Percent change in renal plasma flow in conscious dogs dosed at 0.1 mg/kg; format: functional, Canis lupus familiaris; procedure, shortened: as §2
Canis familiaris [29] = assay: Effect on renal plasma flow in conscious dogs dosed at 0.1 mg/kg (post-treatment); format: functional, Canis lupus familiaris; procedure, shortened: as §2
Canis familiaris [30] = assay: Effect on renal blood flow in conscious dogs dosed at 5 mg/kg, observed at 3-4 h; format: functional, Canis lupus familiaris; procedure, shortened: as §1
Canis familiaris [31] = assay: Effect on renal plasma flow in conscious dogs dosed at 0.1 mg/kg (pretreatment); format: functional, Canis lupus familiaris; procedure, shortened: as §2
Canis familiaris [32] = assay: Effect on renal blood flow in conscious dogs dosed at 5 mg/kg, observed at 2-3 h; format: functional, Canis lupus familiaris, Kidney; procedure, shortened: as §1
Canis familiaris [33] = assay: Percent change in renal plasma flow in conscious dogs dosed at 0.4 mg/kg; format: functional, Canis lupus familiaris; procedure, shortened: as §2
Canis familiaris [34] = assay: Effect on renal plasma flow in conscious dogs dosed at 10 mg/kg (pretreatment); format: functional, Canis lupus familiaris; procedure, shortened: as §2
Canis familiaris [35] = assay: Effect on renal plasma flow in conscious dogs dosed at 0.4 mg/kg (post-treatment); format: functional, Canis lupus familiaris; procedure, shortened: as §2
Canis familiaris [36] = assay: Effect on renal plasma flow in conscious dogs dosed at 0.4 mg/kg (pretreatment); format: functional, Canis lupus familiaris; procedure, shortened: as §2
Canis familiaris [37] = assay: Effect on renal plasma flow in conscious dogs dosed at 10 mg/kg (post-treatment); format: functional, Canis lupus familiaris; procedure, shortened: as §2
Canis familiaris [38] = assay: Percent change in renal plasma flow in conscious dogs dosed at 10 mg/kg; format: functional, Canis lupus familiaris; procedure, shortened: as §2
Canis familiaris [39] = assay: Effect on renal plasma flow in conscious dogs dosed at 0.025 mg/kg (pretreatment); format: functional, Canis lupus familiaris; procedure, shortened: as §2
Canis familiaris [40] = assay: Effect on renal plasma flow in conscious dogs dosed at 0.025 mg/kg (post-treatment); format: functional, Canis lupus familiaris; procedure, shortened: as §2
Canis familiaris [41] = assay: Percent change in renal plasma flow in conscious dogs dosed at 0.025 mg/kg; format: functional, Canis lupus familiaris; procedure, shortened: as §2
Canis familiaris [42] = assay: Percent change in renal resistance in anesthetized dogs after infusion of compound at 60 nM/kg/min; format: functional, Canis lupus familiaris; settings: in the assay text read “60 ng/kg/min” for “60 nM/kg/min”; procedure, shortened: as §3
Canis familiaris [43] = assay: Percent change in renal resistance in anesthetized dogs after infusion of compound at 110 nM/kg/min; format: functional, Canis lupus familiaris; procedure, shortened: as §3
[44] = dose 1 mg/kg, in the assay text read “dosed at 1 mg/kg” for “dosed at 5 mg/kg”

| SMILES | Mean blood pressure (Canis familiaris [2]) | Mean LAF (Canis familiaris [3]) | Mean LAF (Canis familiaris [5]) | Mean LAF (Canis familiaris [6]) | Mean LAF (Canis familiaris [7]) | Mean blood pressure (Canis familiaris [8]) | Mean blood pressure (Canis familiaris [9]) | Activity (Canis familiaris [10]) | Mean RBF (Canis familiaris [12]) | Mean HR (Canis familiaris [14]) | Mean RBF (Canis familiaris [15]) | Mean HR (Canis familiaris [17]) | Mean HR (Canis familiaris [19]) | Mean HR (Canis familiaris [20]) | Mean LAF (Canis familiaris [21]) | Mean blood pressure (Canis familiaris [22]) | Mean RBF (Canis familiaris [23]) | Mean HR (Canis familiaris [25]) | Mean blood pressure (Canis familiaris [26]) | Mean RBF (Canis familiaris [30]) | also measured |
| --- | --- | --- | --- | --- | --- | --- | --- | --- | --- | --- | --- | --- | --- | --- | --- | --- | --- | --- | --- | --- | --- |
| O=C(O)c1ccc(CCCC2SCC(=O)N2CCC2(O)CCCCC2)cc1 (stereo not drawn) | 89 mmHg | 521 mL/min | 597 mL/min | 477 mL/min | 486 mL/min | 98 mmHg | 97 mmHg | 136 mL/min | 179 mL/min | 131 beats min-1 | 242 mL/min | 169 beats min-1 | 144 beats min-1 | 136 beats min-1 | 492 mL/min | 101 mmHg | 211 mL/min | 122 beats min-1 | 105 mmHg | 233 mL/min | Change (Canis familiaris [1]): -28%; Activity (Canis familiaris [4]): 148 mL/min; Change (Canis familiaris [11]): 137%; Change (Canis familiaris [13]): -24%; Activity (Canis familiaris [16]): 240 mL/min; Change (Canis familiaris [18]): -13%; Change (Canis familiaris [24]): 62%; Activity (Canis familiaris [27]): 322 mL/min; Change (Canis familiaris [28]): 52%; Activity (Canis familiaris [29]): 216 mL/min; Activity (Canis familiaris [31]): 142 mL/min; Mean RBF (Canis familiaris [32]; [44]): 226 mL/min |
| O=C(O)c1ccc(CCC[C@@H]2SCC(=O)N2CCC2(O)CCCCC2)cc1 | – | – | – | – | – | – | – | 138 mL/min | – | – | – | – | – | – | – | – | – | – | – | – | Change (Canis familiaris [33]): 8%; Change (Canis familiaris [11]): 6%; Activity (Canis familiaris [34]): 139 mL/min; Activity (Canis familiaris [35]): 147 mL/min; Activity (Canis familiaris [36]): 136 mL/min; Activity (Canis familiaris [37]): 151 mL/min; Activity (Canis familiaris [27]): 146 mL/min; Change (Canis familiaris [38]): 9% |
| CCCCCC(O)CCN1C(=O)CSC1CCCc1ccc(C(=O)O)cc1 (stereo not drawn) | 108 mmHg | 625 mL/min | 560 mL/min | 510 mL/min | 546 mL/min | 116 mmHg | 116 mmHg | – | 201 mL/min | 92 beats min-1 | 159 mL/min | 118 beats min-1 | 107 beats min-1 | 84 beats min-1 | 521 mL/min | 116 mmHg | 241 mL/min | 103 beats min-1 | 118 mmHg | 183 mL/min | Mean RBF (Canis familiaris [32]; dose 5 mg/kg): 209 mL/min |
| CCCCCC(O)CCN1C(=O)CSC1CCCCCCC(=O)O (stereo not drawn) | 146 mmHg | 432 mL/min | 424 mL/min | 386 mL/min | 420 mL/min | 132 mmHg | 140 mmHg | – | 181 mL/min | 82 beats min-1 | 111 mL/min | 79 beats min-1 | 85 beats min-1 | 76 beats min-1 | 427 mL/min | 133 mmHg | 110 mL/min | 126 beats min-1 | 123 mmHg | 116 mL/min | Mean RBF (Canis familiaris [32]; dose 5 mg/kg): 110 mL/min |
| O=C(O)c1ccc(CCC[C@H]2SCC(=O)N2CCC2(O)CCCCC2)cc1 | – | – | – | – | – | – | – | 143 mL/min | – | – | – | – | – | – | – | – | – | – | – | – | Activity (Canis familiaris [4]): 178 mL/min; Activity (Canis familiaris [39]): 155 mL/min; Change (Canis familiaris [11]): 104%; Activity (Canis familiaris [40]): 239 mL/min; Change (Canis familiaris [41]): 54%; Activity (Canis familiaris [16]): 289 mL/min; Change (Canis familiaris [24]): 62%; Activity (Canis familiaris [27]): 292 mL/min |
| O=C(O)CCCCCCC1SCC(=O)N1CCC1(O)CCCCC1 (stereo not drawn) | 74 mmHg | 530 mL/min | 742 mL/min | 388 mL/min | 772 mL/min | 104 mmHg | 92 mmHg | – | 97 mL/min | 94 beats min-1 | 160 mL/min | 185 beats min-1 | 113 beats min-1 | 88 beats min-1 | 510 mL/min | 100 mmHg | 150 mL/min | 180 beats min-1 | 59 mmHg | 176 mL/min | Mean RBF (Canis familiaris [32]; [44]): 199 mL/min |
| CCCCC[C@H](O)/C=C/[C@H]1[C@H](O)CC(=O)[C@@H]1C/C=C\CCCC(=O)O [DINOPROSTONE] | – | – | – | – | – | – | – | – | – | – | – | – | – | – | – | – | – | – | – | – | Change (Canis familiaris [42]): -29%; Change (Canis familiaris [18]): -13%; Change (Canis familiaris [43]): -35% |
